Bioassay records deposited in PubChem by several laboratories.
MEKK2wt PB1 HTS – raises or lowers MEK5 binding to wildtype human MEKK2 PB1 domain. Q9Y2U5. bead flow cytometry, Alexa488-MEK5 binding to MEKK2 WT; actives lie on both sides. binding response (% of control), % at 10 µM. hit rate 1.1% among 290,000; in the data active means binding response below about 67% or above about 130%; inconclusive means no clear call, values can overlap the other calls; inactive means in between
NS3 helicase inh – HCV NS3 helicase inhibition | NS3 helicase DNA unwinding, Cy5 molecular beacon fluorescence | inhibition, % at 10.9 µM | hit rate 0.56% among 290,000 | AID 1800;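 active means inhibition above the mean of all tested compounds plus 3 SD, set per campaign, cut at about 35% in these data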;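 further: 0% = DMSO wells and 100% = thioflavine S control wells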
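assay system = NS3 helicase fragment of HCV | buffer or medium = MOPS pH 6.5, MgCl2, DTT, Tween20, BSA | timing = 60 min unwinding reaction at 25 °C after ATP addition | signal = Cy5 beacon fluorescence read at start and 1 h | read-out basis = % inhibition of unwinding | control set = low DMSO, high thioflavine S at 110 µM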
MEKK2 mut-MEK5 – signal of MEK5 binding to mutant human MEKK2 PB1 domain | bead flow cytometry, Alexa488-MEK5 binding to MEKK2 mutant | percent response, % at 10 µM | hit rate 0.35% among 290,000; in the data active means percent response above about 24%, passing the limit was not always enough
T cruzi inh – blocks replication of Trypanosoma cruzi | T. cruzi beta-gal in NIH3T3, luminescence, 90 h | inhibition, % (concentration not given with the values) | hit rate 1.4% among 300,000;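 active means mean inhibition across valid replicates above about 55%, limit read from the data; inconclusive means mean below that limit but half or more replicates reach it; inactive means mean below it, under half of replicates reach it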;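 further: signal also drops with host cell toxicity which is not excluded here; 0% = plate median of DMSO wells and 100% = zero luminescence signal; higher percent means less beta-gal luminescence so fewer parasites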
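Assay system: NIH/3T3 host cells with β-galactosidase reporter T. cruzi; input: 5,000 host fibroblasts per well; compound: single 50 nL compound addition per well in DMSO; timing: ≥90 h infection period, 3 h prior cell attachment; measured by: GalScreen β-gal luminescence, detergent lysis, 60 min; evaluation: percent inhibition of parasite-derived β-gal signal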
MEKK3 PB1 HTS – MEKK3-MEK5 PB1 interaction, increase or decrease. Q99759. bead-based flow cytometry, Alexa488-MEK5 binding to MEKK3; actives lie on both sides; 0 = blocked by unlabeled MEK5, 100 = vehicle. binding response (% of control), % at 10 µM. hit rate 1.4% among 290,000. AID 1529;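 active means binding response more than 3 SD above or below the average of its plate-row segment, actives on both sides; inconclusive means wells at one plate position flagged as instrument error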;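 further: Alexa488 bead fluorescence after subtracting the streptavidin-only scavenger bead signal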
Target sequence (Q99759 whole entry, looked up): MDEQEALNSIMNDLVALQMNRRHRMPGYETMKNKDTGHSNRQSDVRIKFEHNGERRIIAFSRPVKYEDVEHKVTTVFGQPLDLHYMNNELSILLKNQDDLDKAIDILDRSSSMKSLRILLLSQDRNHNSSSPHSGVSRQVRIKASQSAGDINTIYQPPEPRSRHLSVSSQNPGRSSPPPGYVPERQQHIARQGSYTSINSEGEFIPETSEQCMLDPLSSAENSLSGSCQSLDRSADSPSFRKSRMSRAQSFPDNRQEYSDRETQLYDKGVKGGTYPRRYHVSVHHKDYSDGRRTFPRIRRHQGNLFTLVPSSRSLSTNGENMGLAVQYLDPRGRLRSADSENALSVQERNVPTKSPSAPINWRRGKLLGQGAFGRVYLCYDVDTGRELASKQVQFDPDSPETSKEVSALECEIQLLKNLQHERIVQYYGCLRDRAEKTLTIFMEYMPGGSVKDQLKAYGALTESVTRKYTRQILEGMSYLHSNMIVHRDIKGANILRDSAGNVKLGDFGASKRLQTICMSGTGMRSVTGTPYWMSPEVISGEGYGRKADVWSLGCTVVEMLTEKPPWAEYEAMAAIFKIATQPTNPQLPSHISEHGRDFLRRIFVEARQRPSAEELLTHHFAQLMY
FID counter – displaces DNA intercalator in HCV helicase counter-screen; DNA fluorescent intercalator displacement, fluorescence; inhibition, % at 7.9 µM; hit rate 0.17% among 290,000; AID 1845; in the data active means inhibition above about 37%;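 further: 0% = vehicle and 100% = reference compound; higher means more ethidium bromide displaced from hairpin DNA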
MEKK2wt confirm – raises or lowers MEK5 binding to wildtype human MEKK2, retest | shares compounds with MEKK3 PB1 HTS | bead flow cytometry, Alexa488-MEK5 binding to MEKK2 WT; actives lie on both sides | binding response (% of control), % at 10 µM | hit rate 2.4% among 5,900 | AID 1892; in the data active means binding response below about 16% or above about 210%; inactive means in between
MEKK2mut confirm – signal of MEK5 binding to mutant human MEKK2, retest. shares compounds with MEKK3 PB1 HTS. bead flow cytometry, Alexa488-MEK5 binding to MEKK2 mutant. percent response, % at 10 µM. hit rate 2% among 5,900. AID 1893; in the data active means percent response mostly above about 71%, no sharp cut-off; inactive means mostly below about 38%;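 further: higher means compound restores mutant binding toward wildtype level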
MEKK3 confirm – confirmation of inhibitors of MEK5 binding to human MEKK3. shares compounds with MEKK3 PB1 HTS. bead flow cytometry, Alexa488-MEK5 binding to MEKK3; hits give low values. binding response (% of control), % at 10 µM. hit rate 1.8% among 5,900. AID 1894;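 active means binding response below 72% of control, or above a set upper limit, though filed actives all read lower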;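 further: 100% = DMSO only wells and 0% = binding blocked by excess unlabeled MEK5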
* hit, by the source's call; ? = inconclusive; · = not tested or not shown; [ ] = remark or other dose. Most compounds without a hit are left out; they make up all but 4.1% or so of the library.

SMILES	MEKK2wt PB1 HTS	NS3 helicase inh	MEKK2 mut-MEK5	T cruzi inh	MEKK3 PB1 HTS	FID counter	MEKK2wt confirm	MEKK2mut confirm	MEKK3 confirm
CCC1=Nc2cc(C(=O)NCCCOC)ccc2Sc2ccccc21	127	-2	6	56*	125*	-23	98	0	105
CC1(OC(=O)C2CCCC2)C(=O)C=C2C=C(c3ccsc3)N(CCN3CCOCC3)C=C2C1=O (stereo not drawn)	146*	·	4	13	120	·	103	0	99
O=C(O)c1cccc(NC(=S)N/N=C/c2ccccc2OCc2cccc(Br)c2)c1	108	24	-1	-3	120	-21	·	·	·
O=C(/C=C/c1cccc(Br)c1)NCc1ccncc1	108	1	10	-11	107	-4	·	·	·
Cc1nc(-n2nnc(CO)c2CO)nc2c1CCC2	116	-7	4	-14	138*	0	93	-3	100
CC(=O)Nc1ccc(C2NC(=O)CCC2[N+](=O)[O-])cc1 (stereo not drawn)	111	-4	16	-9	108	-4	·	·	·
O=c1sc2ccccc2c(N2CCOCC2)c1[N+](=O)[O-]	112	7	7	-11	105	-1	·	·	·
COCCn1c(C)cc(C(=O)COC(=O)CNC(=O)c2ccccc2)c1C	88	-3	-4	-9	88	-9	·	·	·
N#Cc1c(-c2ccc3c(c2)OCO3)csc1N	116	17	6	8	123*	-4	105	4	105
O=C1C(=O)N(Cc2ccncc2)C(c2ccccc2F)/C1=C(\O)c1ccc2c(c1)OCCO2 (stereo not drawn)	101	16	3	-4	100	-45	·	·	·
FC(F)(F)c1nnc2ccc(N3CCCCCC3)nn12	91	-3	-14	·	81*[inhibitor]	-14	98	-2	100
Cc1cccn2c(=O)c3cc(C(=O)NCCN4CCOCC4)c(=N)n(CCc4ccccc4)c3nc12	·	-27	·	36	·	18	·	·	·
O=C(CSc1nc(-c2ccccc2)c(-c2ccccc2)[nH]1)Nc1ccc2c(c1)OCO2	113	-12	1	2	146*	-7	95	-3	104
COc1ccc(C(=O)O)cc1S(=O)(=O)Nc1ccccc1Cc1ccccc1	97	2	-3	-14	100	-29	·	·	·
CCc1nc(C(N)=O)c2[nH]c(=O)n(-c3ccc(OC)cc3OC)c2n1	93	2	-10	-8	93	-5	·	·	·
c1cc(Nc2ncnc3sccc23)cc(-c2nnc3n2CCCCC3)c1	-1.0*[inhibitor]	1	-17	9	-1.0*[inhibitor]	-21	107	4	103
CCOc1ccccc1NC(=O)NCc1cccnc1	49	0	-16	-8	43*[inhibitor]	3	96	-5	99
NNC(=O)[C@@H]1C[C@@H]1c1ccccc1	111	6	0	1	153*	-6	84	-13	84
CC1CC2=C(C(=O)O1)C(C)Nc1ccccc1N2 (stereo not drawn)	105	11	1	-6	155*	-2	102	-1	100
N#Cc1ccccc1S(=O)(=O)N1CCN(C(=O)CN2C(=O)NC3(CCCC3)C2=O)CC1	·	·	·	-6	·	·	·	·	·
CCOC(=O)c1ccc(OCC2NCCc3cc(OC)c(OC)cc32)cc1 (stereo not drawn)	104	-7	5	13	102	8	·	·	·
CS(=O)(=O)NN1C(=O)c2ccccc2NC1c1ccccc1F (stereo not drawn)	94	1	-1	-19	90	-1	·	·	·
